Test results from the EternaBench riboswitch data.

Test system: MS2 coat protein
Experiment: apparent Kd, MS2 coat protein; higher = weaker binding; RNA-MaP array; FMN 200 µM where present
Procedure, shortened: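 Binding was read on Illumina sequencing-chip clusters where stalled E. coli RNA polymerase had transcribed each design. A titration of SNAP-549-labelled MS2 coat protein began at 0.7 or 1.5 nM and doubled to 3 µM, once without ligand and once with constant ligand, in 100 mM Tris-HCl pH 7.5, 80 mM KCl, 4 mM MgCl2, BSA, DTT, yeast tRNA and Tween-20. The apparent Kd is the median of filtered per-cluster binding-curve fits, based on green signal normalised to red-channel RNA signal and control-cluster median Fmax.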

[1] = designed as: OFF switch for flavin mononucleotide, no ligand
[2] = ligand present: flavin mononucleotide, designed as: OFF switch for flavin mononucleotide
[3] = designed as: ON switch for flavin mononucleotide, no ligand
[4] = ligand present: flavin mononucleotide, designed as: ON switch for flavin mononucleotide

Sequence	apparent Kd [1]	apparent Kd [2]	apparent Kd [3]	apparent Kd [4]
GGCCUGUAAGGAUAUUAGUAGUAGUCAGAAAAGACUAUUACUGAGAAGGUACAUGAGGAUCACCCAUGUUGGCC	17.4 nM	20.1 nM		
CCUGGCUUAGGAUAUACAGGAUCCGGGAACCCGGAAGUGAAACAUGAGGAUCACCCAUGUAGAAGGAAGAAAGC	28.8 nM	16.5 nM		
AAACAUGUCCGAGGAUAUCUGGAAACAAUUCCAAGAGAAGGCGGACAUGAGGAUCACCCAUGUCUCUCCUCAUCAAAUCCAAGU	11.2 nM	67.1 nM		
GUAGAGUAGUGAGGAUAUACGAGCUCGAUAGAGCGGCGAUCCAUUAAUACAUGAGGAUCACCCAUGUAGAAGGCACUUCUCUAC	5.83 nM	72 nM		
AACAUACAUGAGGAUCACCCAUGUUCCGGCAGGCUAGGAUAUCAAUCGAAAGUGUUAUAAUGAGAAGGAGCAUAAA			49 nM	29.4 nM
UGGUGACGUUUCUUCUCGACAUGAGGAUCACCCAUGUAGACAGAGGAUAUCCGAGUUGCCAAUAUGGAGAAGGCUGACUGCGAA	6.6 nM	8.32 nM		
GUCCUCAUGACAUGAGGAUCACCCAUGUAUUAUUUGUUAACUGAGGAUAUACUCUUAAUUUUUAUGUAGAAGGCAGAUUCGGUC	35.6 nM	39.9 nM		
ACAAGAUCAGGAUAUACAUGAGGAUCACCCAUGUAUAUCAAAAAGGGACUUUCUUAAUGUAGAAGGGAUCAUGU	14 nM	12.7 nM		
AAGAAACAUGAGGAUCACCCAUGUAAAUAAAACACAGGAUAUCGAAUAUGGGAGAUUUAACGAGAAGGGUGAAGAA			100 nM	56.6 nM
GCAAAGCCUGACAUGAGGAUCACCCAUGUUAGAUUGUUAUGUCAGGAUAUUGUCUAGAACCUAGACAAGAAGGGAUGCUUUGCU			337 nM	26.4 nM
UCCUGACCGAGAGAUAGGAGUAGUAGAAGGCGACCGGUGCCAGAUGACAUGAGGAUCACCCAUGUCGAGGAUAUACUACAGAAU	6.99 nM	9.63 nM		
CUAGCAUACCGAGGAUAUUCAUAUAAUAAAUAAACAUGAGGAUCACCCAUGUGGCGAAAGCCUAGGGAGAAGGCGGAAUGCUAC			162 nM	27 nM
GGCUGCGUUGUGAAGGAUAUCCGCGUCUGGACAUGAGGAUCACCCAUGUAUGCUUGGAUCAUGCCGGAGAAGGUCACGAAUGAUU			34.3 nM	17 nM
AAAAUGUCAGGAUAUGCGAAGGCGUCUGACAGACGAGGAUUGCAGAAGGGACAUGAGGAUCACCCAUGUAAAAA	50.6 nM	126 nM		
GGGAAGUGAGGAUAUAUGAGAGAGGCUGAACCGGACGAGAAGUAGAAGGCACAUGAGGAUCACCCAUGUAGGGA	118 nM	86 nM		
UGGUAACAUGAGGAUCACCCAUGUCAAAUGAAUCGAGGAUAUGGGAAUUAACAACACAAACUAGAAGGCGAAUUUG			303 nM	247 nM
AAUAUGUGAGGAUAUAUCCACCGCGUAGGCGCGCGGUGACAAUAGAAGGUACAUGAGGAUCACCCAUGUAGGGA	51.5 nM	31.5 nM		
GGAUGACAUAGUCAUCCUUAACGAACAUGAGGAUCACCCAUGUAGGAUAUGCUACUCAAAGAGUAGCAGAAGGGCGUGUGUCUU	42.6 nM	49 nM		
UGGUUGUCAGGAUAUACGUUUUUUAACUUUUGUUUUAUAUUGUAGAAGGGACAUGAGGAUCACCCAUGUUACGU	25.2 nM	27.1 nM		
UGUCGGAGCAUAGGAUAUUACAUGAGGAUCACCCAUGUAUGAACCAAUAGCUGGAAACAGCAAUGUAAGAAGGCUGCUCCGACA	5.16 nM	8.98 nM		
UAGCCACAAGGAUAUACAUGAGGAUCACCCAUGUUUCCAGGAUGCCCUCUCAUGGGUUGUAGAAGGUGUCGGCG	15.8 nM	17.9 nM		
UAAGUGUGAGGAUAUUCGUAGUACACGGAGACGUGUAUUACGGAGAAGGCACAUGAGGAUCACCCAUGUUCCUU	20.7 nM	182 nM		
CUGUGAGGGAUCCAGAAUUACAACAUGAGGAUCACCCAUGUACAGGAUAUAGGGUUGAUAGGCGCCUAGAAGGGUAUGAUCACG	632 nM	584 nM		
